Test results published in ChEMBL document CHEMBL1165998, “Antihyperglycemic effect of catalpol in streptozotocin-induced diabetic rats” (2010).
Calls of active or inactive are those of the source. The rule behind the calls is not given here.

Tests used:
[1] = tested on: Rattus norvegicus; experiment: Antihyperglycemic effect in streptozotocin-induced diabetic Wistar rat assessed as reduction of plasma glucose level at 100 mg/kg, po relative to untreated control; set-up: scale not given: the % may be the effect or the level left
[2] = tested on: Rattus norvegicus; experiment: Antihyperglycemic effect in streptozotocin-induced diabetic Wistar rat assessed as reduction of plasma glucose level at 0.1 mg/kg, iv bolus after 30 mins relative to untreated control; type: functional; set-up: scale not given: the % may be the effect or the level left
Summary of the method: (§1)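 STZ (60 mg/kg) given to fasted rats; animals with plasma glucose of 20 mmol/L or more plus diabetic features were used two weeks later. Fasted rats got an i.v. bolus of catalpol in normal saline (0.01–0.15 mg/kg) or vehicle. Tail-vein blood was drawn under pentobarbital at 30 min. Glucose was read enzymatically in duplicate, and activity was calculated as [(Gi−Gt)/Gi]×100%. n=8 per group.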

[3] = tested on: Rattus norvegicus; experiment: Antihyperglycemic effect in normal Wistar rat assessed as attenuation of increase of plasma glucose level at 0.1 mg/kg, iv bolus measured 30 mins after intravenous glucose challenge test
[4] = tested on: Soleus muscle; experiment: Increase in uptake of 2-[1-14C]-deoxy-D-glucose in streptozotocin-induced diabetic Wistar rat isolated soleus muscle after 30 mins by beta counter; type: functional, tissue-based
Summary of the method: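 Soleus strips came from STZ-diabetic rats. They were preincubated 30 min in KRBB (pH 7.4, 37 °C, 1 mmol/L glucose, 1% BSA, 5% CO2/O2), then exposed 30 min to test agent (10-8–10-6 M). Next came 5 min with 2-[1-14C]-deoxy-D-glucose (1 µCi/mL). Tissue was digested in NaOH and counted by β-counter. Non-specific uptake with 20 µmol/L cytochalasin B was subtracted. n=8.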

[5] = tested on: Hepatocyte; experiment: Increase in glycogen synthesis in streptozotocin-induced diabetic Wistar rat hepatocyte assessed as [U14C]glucose incorporation in to glycogen […] by ethanol precipitation assay; type: functional, cell-based
Summary of the method: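 Hepatocytes from STZ-diabetic rats were isolated by collagenase perfusion (>90% viable by trypan blue). After 30 min preincubation in KRBB at 37 °C, they were incubated with [U-14C]-glucose (0.25 µCi/mL) plus test agent (10-8–10-6 M) for 1 h with shaking. Glycogen label was measured by ethanol precipitation and expressed as pmol/mg protein. n=8; compared against vehicle blanks.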

[6] = tested on: Rattus norvegicus; experiment: Antihyperglycemic effect in iv bolus dosed streptozotocin-induced diabetic Wistar rat assessed as reduction of plasma glucose level after 30 mins; type: functional, organism-based
Summary of the method: as §1

[7] = tested on: Rattus norvegicus; experiment: Antihyperglycemic effect in streptozotocin-induced diabetic Wistar rat assessed as reduction of plasma glucose level at 0.01 mg/kg, iv bolus after 30 mins relative to untreated control; type: functional; set-up: scale not given: the % may be the effect or the level left
Summary of the method: as §1

[8] = tested on: Rattus norvegicus; experiment: Antihyperglycemic effect in normal Wistar rat assessed as attenuation of increase of plasma glucose level at 0.1 mg/kg, iv bolus measured 20 mins after intravenous glucose challenge test
[9] = tested on: Rattus norvegicus; experiment: Antihyperglycemic effect in streptozotocin-induced diabetic Wistar rat assessed as reduction of plasma glucose level at 0.15 mg/kg, iv bolus after 30 mins; type: functional, organism-based; set-up: dose 0.15 mg/kg
Summary of the method: as §1

[10] = tested on: Rattus norvegicus; experiment: Antihyperglycemic effect in streptozotocin-induced diabetic Wistar rat assessed as reduction of plasma glucose level at 0.1 mg/kg, iv bolus after 30 mins; type: functional, organism-based; set-up: dose 0.1 mg/kg
Summary of the method: as §1

[11] = tested on: Rattus norvegicus; experiment: Antihyperglycemic effect in normal Wistar rat assessed as attenuation of increase of plasma glucose level at 0.1 mg/kg, iv bolus measured 5 mins after intravenous glucose challenge test

`CN(C)C(=N)NC(=N)N` [METFORMIN] showed an Activity [1] of 32%.

For `OC[C@H]1O[C@@H](O[C@@H]2OC=C[C@H]3[C@H](O)[C@@H]4O[C@]4(CO)[C@@H]23)[C@H](O)[C@@H](O)[C@@H]1O` [CATALPOL], the Activity [2] was 24.33%, the Activity [3] was “inactive” and the Activity [4] was “Dose-dependent effect”. For the same compound, the Activity [5] was “Dose-dependent effect”, the Activity [6] was “Dose-dependent effect” and the Activity [7] was 8.53%. For the same compound, the Activity [8] was “Active”, the Activity [9] was “Active” and the Activity [10] was “Active”. The Activity [11] was “Active”.
